Laboratory results: ChEMBL document CHEMBL4177561, “Development of Selective, Orally Active GPR4 Antagonists with Modulatory Effects on Nociception, Inflammation, and Angiogenesis” (J Med Chem, 2017)

Key:
Rattus norvegicus = assay: Dose normalized AUC in Sprague-Dawley rat at 3 mg/kg, po; format: ADME, organism-based; conditions: in vivo
Method in brief: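 Catheterized female Sprague-Dawley rats received a single oral dose of 3 mg/kg as a suspension in CMC:water:Tween 80 (0.5:99:0.5). This followed a 48 h wash-out after iv dosing in the same animals.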

[1] = Drug level in blood of methylated BSA and complete Freund's adjuvant sensitized Lewis rat antigen-induced arthritis model at 30 mg/kg, po bid for 7 days and measured 2 hrs post dose; format: ADME, organism-based; conditions: read-out: Drug uptake
Method in brief: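 Lewis rat AIA model, 30 mg/kg po bid. Blood concentration was measured on day 7 at 2 h post dose. Values are the mean of n = 5.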

[2] = Clearance in Sprague-Dawley rat at 1 mg/kg, iv; format: ADME, organism-based; conditions: in vivo
Method in brief: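 Female Sprague-Dawley rats with femoral artery and vein catheters received a single iv dose of 1 mg/kg in NMP:PEG200 (30:70). Clearance is the mean ± SD of four animals.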

[3] = Drug level in blood of FVB mouse chamber implant model at 30 mg/kg, po bid for 4 days measured at 2 hrs on day 4; conditions: read-out: Drug uptake
[4] = Drug level in blood of FVB mouse chamber implant model at 30 mg/kg, po bid for 4 days measured at 16 hrs on day 4; conditions: read-out: Drug uptake

Structure (SMILES) | AUC/dose (Rattus norvegicus) | concentration at 2 h [1] | clearance [2] | concentration at 2 h [3] | concentration at 16 h [4]
CCc1nn2c(C)cc(C)nc2c1Cc1ccc(/C=C/CN2CCNC(=O)C2)cc1 | 13.6 µmol·h/L | 23 µM | 4 mL/min/kg | – | –
CCc1nn2c(C)cc(C)nc2c1Cc1ccc(/C=C/CN2CCN(C(C)C)CC2)cc1 | 3.2 µmol·h/L | – | 12 mL/min/kg | – | –
CCc1nn2c(C)cc(C)nc2c1Cc1ccc(CCCN2CCN(C(C)C)CC2)cc1 | 1.1 µmol·h/L | – | 29 mL/min/kg | – | –
CCc1nn2c(C)cc(C)nc2c1Cc1ccc(/C=C/CN2CCN(C[C@@H](O)CO)CC2)cc1 | 5.1 µmol·h/L | – | 11 mL/min/kg | – | –
CCc1nn2c(C)cc(C)nc2c1Cc1ccc(CCC(O)C2CCNCC2)cc1 (centres undefined) | 0.49 µmol·h/L | – | 31 mL/min/kg | – | –
CCc1nn2c(C)cc(C)nc2c1Cc1ccc(-c2nnc(C3CCNCC3)o2)cc1 | 6.7 µmol·h/L | – | 6 mL/min/kg | 9.03 µM | 0.09 µM
CCc1nn2c(C)cc(C)nc2c1Cc1ccc(CCC(=O)N2CCNCC2)cc1 | 1.2 µmol·h/L | – | 28 mL/min/kg | – | –
CCc1nn2c(C)cc(C)nc2c1Cc1ccc(CCCC2(O)CCNCC2)cc1 | 0.53 µmol·h/L | – | 49 mL/min/kg | – | –
